Screening results from PubChem BioAssay.
In the library only some 3.1% were active in any assay of this set; here they are far more common.
CHO parental Ca – signal in parental CHO cells, OX1R antagonist counter-screen; parental CHO-K1, ATP-induced calcium, Fluo-8 fluorescence; inhibition, % at 5.6 µM; 0.63% of 330,000 active;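 active = inhibition above that plate's mean sample inhibition plus 3 SD, cut at about 26% in these data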
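test system = CHO parental line | reagent = ATP stimulus | measured by = intracellular calcium via Fluo-8 no-wash fluorescent dye | control set = ATP and no-ATP DMSO wells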
OX1R antag-1 – antagonists of human orexin 1 receptor; CHO/OX1R cells, Fluo-8 calcium fluorescence, orexin A; O43613; inhibition, % at 5 µM; 0.43% of 330,000 active;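 active = inhibition above its plate's threshold, mean inhibition of all tested compounds on the plate plus 3 SD, cut at about 37% in these data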
Target sequence (O43613 whole entry, looked up): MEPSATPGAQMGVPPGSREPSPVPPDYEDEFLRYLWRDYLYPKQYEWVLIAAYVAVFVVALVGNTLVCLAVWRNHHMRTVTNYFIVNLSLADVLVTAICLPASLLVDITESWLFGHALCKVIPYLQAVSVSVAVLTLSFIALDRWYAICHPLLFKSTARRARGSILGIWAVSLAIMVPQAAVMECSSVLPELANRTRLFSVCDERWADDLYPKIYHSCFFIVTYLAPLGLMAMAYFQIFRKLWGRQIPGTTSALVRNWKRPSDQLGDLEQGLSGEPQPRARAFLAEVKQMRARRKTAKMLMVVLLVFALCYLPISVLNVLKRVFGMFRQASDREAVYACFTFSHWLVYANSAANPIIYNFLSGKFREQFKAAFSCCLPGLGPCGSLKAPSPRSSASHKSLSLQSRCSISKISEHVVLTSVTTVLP
GalR3 antagonist – antagonists of human GalR3; O60755; HEK293 GalR3-CNG cAMP membrane potential fluorescence; galR3 body fused to GalR1 C-terminus; inhibition, % at 3 µM; 0.44% of 360,000 active;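 active = inhibition above the screen-wide average plus 3 SD, cut at about 13% in these data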;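 also: forskolin and galanin both at EC90 stimulate the cells; cAMP rise reported by CNG channel membrane potential dye signal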
GPR7 antagonist – human neuropeptides B/W receptor 1 antagonism; GPR7-expressing cells, fluorescence antagonist assay; AID 1861; 1.1% of 290,000 active; P48145; inhibition, % at 4.4 µM; in the data active = inhibition above about 16%, passing the limit was not always enough;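 also: cells stimulated with the agonist NPW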
OX1R antag-2 – OX1R (human) antagonism; O43613; OX1R-expressing cells, FRET antagonist read-out; inhibition, % at 6.6 µM; 1.8% of 330,000 active; in the data active = inhibition mostly above about 38%, no sharp cut-off; inactive = mostly below about 40%
Large screens that a line does not name were inactive.

Cc1cc(C)n2nc(CNS(=O)(=O)c3ccc([N+](=O)[O-])cc3)nc2n1	OX1R antag-2 51.0
FC(F)(F)c1nc2cc3nc4ccccc4[nH]c3cc2n1	OX1R antag-2 53.9
CCCCCCCCC(=O)NC(NC(=S)N1CCOCC1)C(Cl)(Cl)Cl (stereo not given)	GPR7 antagonist 19.5
COc1ccc(NC(=O)Cn2nnc(-c3ccccc3NS(=O)(=O)c3ccc(OC)cc3)n2)cc1	CHO parental Ca 39, GPR7 antagonist 26
CN(C)c1ccc(/C=C/C(=O)c2ccc3c(c2)OCO3)cc1	CHO parental Ca 48, OX1R antag-1 112 (no result: GPR7 antagonist)
COc1ccc(-c2noc(N3CCC(C(=O)NCCCN4CC(C)CC(C)C4)CC3)n2)cc1 (stereo not given)	none
CCn1c(Cn2nnc(-c3ccccc3)n2)nnc1SCC(=O)Nc1cccc(C(C)=O)c1	OX1R antag-2 56
O=C(Oc1ccc[nH]c1=O)c1cc([N+](=O)[O-])cc([N+](=O)[O-])c1	OX1R antag-2 68
O=C(CC1SC(=Nc2ccccc2)N(CCO)C1=O)Nc1ccccc1 (stereo not given)	none
O=C(NCCN1CCOCC1)c1ccc(NS(=O)(=O)c2ccccc2)cc1	none
COc1cccc2cc(C(=O)c3ccc([N+](=O)[O-])cc3)oc12	none
C#CCOCCOCCOCCNc1nc(N2CCN(C(=O)CCCCCCCCCCNC(=O)[C@H](CCCCN)n3cc(C)nn3)CC2)nc(N2CCN(C(=O)CCCCCCCCCCNC(=O)[C@@H]([C@H](C)CC)n3cc(CCCCCN)nn3)CC2)n1	CHO parental Ca 73 (no result: GalR3 antagonist, GPR7 antagonist)
O=C1CCCC2=C1C(c1cccs1)n1nc(SCc3ccccc3F)nc1N2 (stereo not given)	none
Cn1c2ccccc2c(=O)c2cc(C#Cc3ccc(N)cc3)ccc21	OX1R antag-2 58
O=C(C1CCN(S(=O)(=O)c2cccc3cccnc23)CC1)N1CCN(c2ccc(Cl)cc2)CC1	GPR7 antagonist 17
O=C(NCCc1ccccc1)c1ccc2c(=O)[nH]c3c(C(=O)NCC4CCCO4)sc(=S)n3c2c1 (stereo not given)	OX1R antag-2 52
O=C(Nc1ccccc1F)N1CCc2ccccc2C1	none (no result: CHO parental Ca, OX1R antag-1, OX1R antag-2)
CC(C)c1ccc2[nH]c(O)c(N=NC(=O)c3cccc(S(=O)(=O)Nc4ccccc4Cl)c3)c2c1	none
FC(F)Oc1ccc(NC(=S)NCc2ccccc2)cc1Cl	CHO parental Ca 34
CCc1ccc(NC(=O)COC(=O)/C=C/c2c(C)nn(C3CCS(=O)(=O)C3)c2Cl)cc1 (stereo not given)	none
O=C(NCc1ccco1)c1cc([N+](=O)[O-])ccc1Cl	none
O=C1c2cc(S(=O)(=O)NCCCO)ccc2-c2ccc(S(=O)(=O)NCCCO)cc21	OX1R antag-2 54
O=C1c2cccc3cc([N+](=O)[O-])cc(c23)C(=O)N1CCN1CCCC1	none (no result: CHO parental Ca, OX1R antag-1, OX1R antag-2)
O=C(OCCCN=C1NS(=O)(=O)c2ccccc21)c1ccc([N+](=O)[O-])cc1	OX1R antag-2 50.9
COc1ccc2c(c1)[nH]c1c(N3CCN(Cc4ccc5c(c4)OCO5)CC3)ncnc12	OX1R antag-2 49.0
O=C1Nc2ccccc2OCc2c1cccc2[N+](=O)[O-]	OX1R antag-2 40
O=C(NCCCc1ccccc1)c1ccc(CS(=O)Cc2ccc(Cl)cc2)o1 (stereo not given)	none
Cc1sc(NC(=O)CN2C(=O)NC3(CCCC3)C2=O)nc1-c1ccc(F)cc1	none (no result: GPR7 antagonist)
Cn1ccnc1C(=O)c1ccc(NN)c([N+](=O)[O-])c1	OX1R antag-2 52.7
CCOc1ccc(N)c(SSc2cc(OCC)ccc2N)c1	CHO parental Ca 46.6
Cc1sc2ncnc(N3CCN(S(=O)(=O)c4ccc(C(C)(C)C)cc4)CC3)c2c1C	CHO parental Ca 51.1 (no result: GPR7 antagonist)
Cc1ccc2nc(SCC(=O)NC3CCCc4ccccc43)[nH]c2c1 (stereo not given)	OX1R antag-2 73
COc1cc(NC(=O)C2CCCN(S(=O)(=O)c3cccc4nsnc34)C2)cc(OC)c1 (stereo not given)	OX1R antag-2 48
COc1ccc(-n2c(C)nc3c(cnn3-c3ccc(Cl)cc3)c2=O)cc1	CHO parental Ca 39.9
COc1ccc(CCNC(=S)Nc2ccc(S(=O)(=O)Nc3ncccn3)cc2)cc1OC	none
O=C(N/N=C/c1ccccn1)c1cccc([N+](=O)[O-])c1	none
Cc1cc(/C=C2\SC(=S)N(C)C2=O)c(C)n1-c1ccccc1O	CHO parental Ca 36, OX1R antag-1 52 (no result: GPR7 antagonist)
Cc1cccc(N2CCN(C(=O)CSCc3c(C)noc3C)CC2)c1C	CHO parental Ca 46 (no result: GalR3 antagonist)
Nc1ccc2oc(-c3ccccc3Cl)nc2c1	none
COc1ccc(N)c2c1C(=O)c1ccccc1C2=O	OX1R antag-2 70
COC(=O)c1ccccc1NC(=O)c1sc(N)nc1C	none
O=C1/C(=C/c2cccs2)SC(=S)N1CC(=O)N1CCCCC1CCO (stereo not given)	none
COc1ccc(CNCCNC(=O)c2cccs2)c(OC)c1OC	none
O=C(/C=C/c1ccc([N+](=O)[O-])s1)N1CCCCC1	OX1R antag-2 74
OC(c1nc2ccccc2[nH]1)C(O)c1nc2ccccc2[nH]1 (stereo not given)	none
CCCC(=O)OCCNc1cc(SCc2ccco2)c2nonc2c1[N+](=O)[O-]	OX1R antag-2 68.4
Cc1cccc(N2CC(C(=O)OCC(=O)Nc3sccc3C(N)=O)CC2=O)c1C (stereo not given)	none (no result: GPR7 antagonist)
O=S(=O)(Nc1ccncc1Cl)c1cc(Cl)ccc1Cl	GPR7 antagonist 20
CCC(C)Sc1ccc(-c2nc3ccc(C)cn3c2NCc2ccccc2)cc1OC (stereo not given)	OX1R antag-1 56 (no result: GalR3 antagonist, GPR7 antagonist)
O=c1cc(-c2ccc(O)cc2)oc2c1ccc1ccccc12	OX1R antag-2 44 (no result: GPR7 antagonist)
O=S(=O)(c1ccc(SCCOc2ccc(Cl)cc2)nc1)N1CCCC1	CHO parental Ca 30.0 (no result: GPR7 antagonist)
c1ccc(N2CCN(c3nc4ccccc4n4cnnc34)CC2)cc1	none
Cc1nc(NC(=O)c2oc3ccccc3c2C)sc1C(=O)N(C)C	OX1R antag-2 54
CCn1c2ccccc2c2cc(/C=N/NC(=O)c3ccccc3)ccc21	OX1R antag-1 67.4, OX1R antag-2 91.8
CCc1ccc([C@@H]2CC=C(C(=O)O)[C@H](c3ccccc3F)N2S(=O)(=O)c2ccc(C)cc2)cc1	OX1R antag-2 59.5 (no result: GPR7 antagonist)
COc1ccccc1CNC(=O)COC(=O)c1ccc(-n2cnnn2)cc1	none (no result: GPR7 antagonist)
NC(=O)c1c(N)[nH]c(C(=O)c2ccccc2)c1-c1ccccc1	none (no result: CHO parental Ca, OX1R antag-1, GPR7 antagonist, OX1R antag-2)
CCCCN(C)CCNC(=O)C1CCN(S(=O)(=O)c2cccc3nsnc23)CC1	OX1R antag-2 49
CC1=NN(c2cccc(C(=O)O)c2)C(=O)/C1=C\C=C/c1ccccc1	none (no result: CHO parental Ca, OX1R antag-1, OX1R antag-2)
O=S(=O)(/C=C/c1ccccc1)NCc1ccccc1Cl	none
Cc1oc(-c2cccs2)cc1C(=O)N1CCCC(C)(C(=O)O)C1 (stereo not given)	none (no result: CHO parental Ca, OX1R antag-1, GPR7 antagonist, OX1R antag-2)
Cc1ccc(-c2cc3cccc[n+]3cc2-c2ccc(C)cc2)cc1	GPR7 antagonist 21.5
COc1cccc(NC(=S)N2CCN(Cc3ccccc3)CC2)c1	none
